The record followed here is ChEMBL document CHEMBL2177068, “Modeling cellular pharmacokinetics of 14- and 15-membered macrolides with physicochemical properties” (J Med Chem, 2011).

The nature of data set [1]: Cellular uptake in normal human lung fibroblast at 3 to 20 uM after 3 hrs by LC-MS/MS analysis relative to azithromycin. It is filed as ADME. Summed up: (§1)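 Cells (primary human BSMC, MDM, NHBE, PMN, T-lymphocytes, NHLF, or NCI-H292 lung carcinoma line) incubated 3 h with 3-20 μM macrolide; extracellular drug removed (PMNs washed through silicone oil, NCI-H292 washed with ice-cold PBS). Intracellular drug quantified by LC-MS/MS; accumulation expressed as % of azithromycin accumulation measured in the same experiment. Azithromycin reference run at 10 μM, normalized to total protein.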

Data set [2] in a line: Cellular uptake in human BSMC at 3 to 20 uM after 3 hrs by LC-MS/MS analysis relative to azithromycin. Format: ADME. Summed up: as §1
The test system of data set [3] is NCI-H292. The data set can be described thus: Cellular uptake in human NCI-H292 cells assessed as compound retention at 3 to 20 uM incubated for 3 hrs followed by drug washout measured after 3 hrs by LC-MS/MS analysis relative to initial drug accumulation. It is filed as ADME, cell-based. The conditions noted are these: nci-h292, 3 h. Summed up:
(§2)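 Cells loaded 3 h with 3-20 μM macrolide, then incubated 3 h in drug-free medium. Intracellular drug measured by LC-MS/MS before and after washout. Retention given as percentage of initially accumulated compound remaining in cells after washout.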

The nature of data set [4]: Cellular uptake in human PMNC at 3 to 20 uM after 3 hrs by LC-MS/MS analysis relative to azithromycin. Format: ADME. Summed up:
as §1

Data set [5] can be described thus: Cellular uptake in normal human lung fibroblasts assessed as compound retention at 3 to 20 uM incubated for 3 hrs followed by drug washout measured after 3 hrs by LC-MS/MS analysis relative to initial drug accumulation. It is filed as ADME. The procedure, abridged: as §2
Data set [6] can be described thus: Cellular uptake in human BSMC assessed as compound retention at 3 to 20 uM incubated for 3 hrs followed by drug washout measured after 3 hrs by LC-MS/MS analysis relative to initial drug accumulation. It is filed as ADME. Summed up: as §2
Data set [7] is described as follows: Cellular uptake in human T lymphocytes assessed as compound retention at 3 to 20 uM incubated for 3 hrs followed by drug washout measured after 3 hrs by LC-MS/MS analysis relative to initial drug accumulation. It is filed as ADME, cell-based. The conditions noted are these: t-cell. Summed up:
as §2

The nature of data set [8]: Cellular uptake in human MDM at 3 to 20 uM after 3 hrs by LC-MS/MS analysis relative to azithromycin. Format: ADME. Summed up: as §1
The test system of data set [9] is NCI-H292. The data set can be described thus: Cellular uptake in human […] cells at 3 to 20 uM after 3 hrs by LC-MS/MS analysis relative to azithromycin. The conditions noted are these: nci-h292, 3 h. Format: ADME, cell-based. Summed up: as §1
Data set [10] in a line: Cellular uptake in human T lymphocytes at 3 to 20 uM after 3 hrs by LC-MS/MS analysis relative to azithromycin. It is filed as ADME, cell-based. The conditions noted are these: t-cell. The procedure, abridged: as §1
Data set [11] can be described thus: Cellular uptake in human MDM assessed as compound retention at 3 to 20 uM incubated for 3 hrs followed by drug washout measured after 3 hrs by LC-MS/MS analysis relative to initial drug accumulation. Format: ADME. Summed up:
as §2

Data set [12] is described as follows: Cellular uptake in human NHBE assessed as compound retention at 3 to 20 uM incubated for 3 hrs followed by drug washout measured after 3 hrs by LC-MS/MS analysis relative to initial drug accumulation. It is filed as ADME. Summed up: as §2
The nature of data set [13]: Cellular uptake in human NHBE at 3 to 20 uM after 3 hrs by LC-MS/MS analysis relative to azithromycin. Format: ADME. The procedure, abridged:
as §1

A short description of data set [14]: Cellular uptake in human PMNC assessed as compound retention at 3 to 20 uM incubated for 3 hrs followed by drug washout measured after 3 hrs by LC-MS/MS analysis relative to initial drug accumulation. Format: ADME. The procedure, abridged: as §2

The structures appear in SMILES notation.

For `CC[C@H]1OC(=O)[C@H](C)[C@@H](O)[C@H](C)[C@@H](O)[C@](C)(O)C[C@@H](C)CN(C)[C@H](C)[C@@H](O)[C@]1(C)O` [AZITHROMYCIN AGLYCONE], the Drug uptake in [1] is on record as 54%; in data set [2], 9%; with NCI-H292 [3], 0%; in data set [4], 17%; in data set [5], 0%; in [6], 0%. Moreover, the Drug uptake turned out to be 1% in data set [7]; 28% in [8]; 13% in the data set with NCI-H292 [9]; 5% in data set [10]; 3% in [11]; 0% in data set [12]. Moreover, the Drug uptake in data set [13] came to 8%; in data set [14] it was 0%.
With `CCCCCCCC(=O)NCCCN1C[C@H](C)C[C@@](C)(O)[C@H](O[C@@H]2O[C@H](C)C[C@H](N(C)C)[C@H]2O)[C@@H](C)[C@H](O[C@H]2C[C@@](C)(OC)[C@@H](O)[C@H](C)O2)[C@@H](C)C(=O)O[C@H](CC)[C@@](C)(O)[C@H](O)[C@H]1C`, the Drug uptake amounted to 122% in [1]; 111% in [2]; 69% in the data set with NCI-H292 [3]; 146% in data set [4]; 84% in data set [5]; 57% in data set [6]. The Drug uptake in [7] turned out to be 30%; in data set [8], 120%; in the data set with NCI-H292 [9], 207%; in data set [10], 127%; in data set [11], 83%; in [12], 71%. The results for the Drug uptake in data set [13] and in data set [14] were 135% and 77%, respectively.
With `CC[C@H]1OC(=O)[C@H](C)[C@@H](O[C@H]2C[C@@](C)(OC)[C@@H](O)[C@H](C)O2)[C@H](C)[C@@H](O[C@@H]2O[C@H](C)C[C@H](N(C)C)[C@H]2O)[C@](C)(O)C[C@@H](C)CN(C)[C@H](C)[C@@H](O)[C@]1(C)O` [AZITHROMYCIN], the Drug uptake in data set [1] was determined as 100%; in [2], 100%; with NCI-H292 [3] it was 77%; in data set [4], 100%; in data set [5], 80%; in [6], 54%. The Drug uptake in [7] is recorded as 38%; in data set [8], 100%; with NCI-H292 [9], 100%; in data set [10], 100%; in data set [11], 93%; in data set [12], 63%. Besides, the Drug uptake in data set [13] was 100%; in data set [14], 79%.
Take `CC[C@H]1OC(=O)[C@H](C)[C@@H](O[C@H]2C[C@@](C)(OC)[C@@H](O)[C@H](C)O2)[C@H](C)[C@@H](O[C@@H]2O[C@H](C)C[C@H](N(C)C)[C@H]2O)[C@](C)(OC)C[C@@H](C)C(=O)N[C@H](C)[C@@H](O)[C@]1(C)O`: the Drug uptake stood at 9% in data set [1]; 5% in data set [2]; 23% with NCI-H292 [3]; 13% in data set [4]; 35% in [5]; 0% in data set [6]. The Drug uptake amounted to 2% in data set [7]; 11% in data set [8]; 10% in the data set with NCI-H292 [9]; 5% in data set [10]; 8% in data set [11]; 16% in data set [12]. Besides, the figures for the Drug uptake in data set [13] and in data set [14] were 11% and 37%, respectively.
Consider `CC[C@H]1OC(=O)[C@H](C)[C@@H](O[C@H]2C[C@@](C)(OC)[C@@H](OC(=O)CN(CC)CC)[C@H](C)O2)[C@H](C)[C@@H](O[C@@H]2O[C@H](C)C[C@H](N(C)C)[C@H]2O)[C@](C)(OC)C[C@@H](C)C(=O)N[C@H](C)[C@@H](O)[C@]1(C)O`, for which the Drug uptake in data set [1] is 256%; in data set [2], 83%; with NCI-H292 [3], 48%; in [4] it was 118%; in data set [5], 63%; in data set [6], 27%. Further, the Drug uptake in data set [7] is 6%; in [8] it was 148%; in the data set with NCI-H292 [9], 121%; in data set [10], 41%; in [11] it was 56%; in data set [12] it was 33%. In addition, the Drug uptake is listed as 101% in [13] and 74% in data set [14].
With `CC[C@H]1OC(=O)[C@H](C)[C@@H](O[C@H]2C[C@@](C)(OC)[C@@H](O)[C@H](C)O2)[C@H](C)[C@@H](O[C@@H]2O[C@H](C)C[C@H](N(C)C)[C@H]2O)[C@](C)(OC)C[C@@H](C)C(=O)[C@H](C)[C@@H](O)[C@]1(C)O` [CLARITHROMYCIN], the Drug uptake is given as 127% in data set [1]; 36% in data set [2]; 1% in the data set with NCI-H292 [3]; 36% in [4]; 1% in data set [5]; 1% in data set [6]. In addition, the Drug uptake in [7] was found to be 2%; in data set [8] it was 66%; in the data set with NCI-H292 [9], 35%; in data set [10], 16%; in data set [11], 4%; in data set [12] it was 0%. The figures for the Drug uptake in [13] and in [14] were 25% and 2%, respectively.
Regarding `CCCCCCCC(=O)NCCCN(C)[C@H]1C[C@@H](C)O[C@@H](O[C@@H]2[C@@H](C)[C@H](O[C@H]3C[C@@](C)(OC)[C@@H](O)[C@H](C)O3)[C@@H](C)C(=O)O[C@H](CC)[C@@](C)(O)[C@H](O)[C@@H](C)N(C)C[C@H](C)C[C@@]2(C)O)[C@@H]1O`, the Drug uptake is 1699% in data set [1]; 598% in data set [2]; 51% in the data set on NCI-H292 [3]; 663% in [4]; 78% in data set [5]; 47% in data set [6]. Moreover, the Drug uptake in data set [7] came to 19%; in [8] it was 1235%; in the data set on NCI-H292 [9], 457%; in data set [10], 460%; in data set [11] it was 100%; in data set [12], 57%. Besides, the Drug uptake was found to be 422% in [13] and 85% in data set [14].
On to `CC[C@H]1OC(=O)[C@H](C)[C@@H](O)[C@H](C)[C@@H](O[C@@H]2O[C@H](C)C[C@H](N(C)C)[C@H]2O)[C@](C)(O)C[C@@H](C)CN(C)[C@H](C)[C@@H](O)[C@]1(C)O` [DESCLADINOSYL AZITHROMYCIN], for which the Drug uptake in data set [1] is recorded as 52%; in data set [2] it was 75%; in the data set on NCI-H292 [3] it was 77%; in data set [4] it was 42%; in data set [5], 70%; in data set [6], 63%. For the same compound, the Drug uptake is 46% in [7]; 79% in data set [8]; 56% in the data set with NCI-H292 [9]; 52% in [10]; 81% in [11]; 74% in data set [12]. For the same compound, the values for the Drug uptake in [13] and in [14] were 52% and 68%, respectively.
